Measured values reported in ChEMBL document CHEMBL1158460, “Heterobiaryl human immunodeficiency virus entry inhibitors” (J Med Chem, 2009).
pIC50: −log10 of the molar value.

biological target: not listed separately; assay: Inhibition of HIV1 3B recombinant gp120/sCD4 binding interaction by ELISA; conditions: not given
Method in brief: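 Competitive ELISA of soluble CD4 binding to gp120 from HIV IIIB. Bound CD4 was detected with an anti-CD4 monoclonal antibody, then a peroxidase-labelled anti-mouse antibody. The read-out was the 50% inhibitory dose.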

| Compound | pIC50 |
| --- | --- |
| COc1cc(C(=O)C(=O)N2CCN(C(=O)c3ccccc3)C[C@H]2C)ccc1-c1cnco1 | 6.11 |
| C[C@@H]1CN(C(=O)c2ccccc2)CCN1C(=O)C(=O)c1ccc(-c2cc[nH]n2)cc1O | < 5.00 |
| C[C@@H]1CN(C(=O)c2ccccc2)CCN1C(=O)C(=O)c1ccc(-c2cnco2)c(Cl)c1 | 6.63 |
| Cc1cc(-c2ccc(C(=O)C(=O)N3CCN(C(=O)c4ccccc4)C[C@H]3C)cc2F)on1 | < 5.00 |
| C[C@@H]1CN(C(=O)c2ccccc2)CCN1C(=O)C(=O)c1ccc(-c2cc[nH]n2)cc1N | 5.23 |
| Cc1cc(-c2cc[nH]n2)ccc1C(=O)C(=O)N1CCN(C(=O)c2ccccc2)C[C@H]1C | < 5.00 |
| COc1cnc(-n2ccnn2)c2[nH]cc(S(=O)(=O)N3CCN(C(=O)c4ccccc4)C[C@H]3C)c12 | 6.67 |
| COc1cc(C(=O)C(=O)N2CCN(C(=O)c3ccccc3)C[C@H]2C)ccc1-c1cc[nH]n1 | 5.60 |
| C[C@@H]1CN(C(=O)c2ccccc2)CCN1C(=O)C(=O)c1ccc(N2CCOC2=O)cc1 | < 5.00 |
| COc1cc(C(=O)C(=O)N2CCN(C(=O)c3ccccc3)C[C@H]2C)ccc1-c1cc(C)no1 | < 5.00 |
| C[C@@H]1CN(C(=O)c2ccccc2)CCN1C(=O)C(=O)c1ccc(-n2cccn2)cc1 | < 5.12 |
| C[C@@H]1CN(C(=O)c2ccccc2)CCN1C(=O)C(=O)c1ccc(-c2ccn[nH]2)cc1Cl | 5.34 |
| Cc1cc(C(=O)C(=O)N2CCN(C(=O)c3ccccc3)C[C@H]2C)ccc1-c1cc[nH]n1 | 6.17 |
| CC1CN(C(=O)c2ccccc2)CCN1C(=O)C(=O)c1ccc(-n2nccn2)cc1 (racemic) | 5.21 |
| Cc1ccc(-c2ccc(C(=O)C(=O)N3CCN(C(=O)c4ccccc4)C[C@H]3C)cc2)o1 | < 5.00 |
| COc1cc(-c2ccn[nH]2)ccc1C(=O)C(=O)N1CCN(C(=O)c2ccccc2)C[C@H]1C | 6.25 |
| C[C@@H]1CN(C(=O)c2ccccc2)CCN1C(=O)C(=O)c1ccc(-c2nccs2)cc1 | < 5.00 |
| C[C@@H]1CN(C(=O)c2ccccc2)CCN1C(=O)C(=O)c1ccc(N2CCCC2)cc1 | < 5.00 |
| C[C@@H]1CN(C(=O)c2ccccc2)CCN1C(=O)C(=O)c1ccc(-c2cc[nH]n2)cc1F | 5.96 |
| Cc1cc(-c2ccc(C(=O)C(=O)N3CCN(C(=O)c4ccccc4)C[C@H]3C)cc2)on1 | < 5.00 |
| CC1CN(C(=O)c2ccccc2)CCN1C(=O)C(=O)c1ccc(-n2cncn2)cc1 (racemic) | < 5.00 |

test system: Human immunodeficiency virus 1; assay: Antiviral activity against HIV1 expressed in 293T cells assessed as protection against viral M33 envelope infection in human U87 cells coexpressing CD4, CCR5 receptors after 72 hrs by luciferase reporter gene pseudoviral assay; type: functional, organism-based; conditions: Human immunodeficiency virus 1, HEK-293T
Method in brief: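 Pseudovirions carry an R5-using envelope cloned from a primary virus isolate. Anti-HIV-1 activity was taken as the 50% inhibitory dose against these pseudovirions.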

| Compound | pIC50 |
| --- | --- |
| CC1CN(C(=O)c2ccccc2)CCN1C(=O)C(=O)c1ccc(-c2ccn(C)n2)cc1 (racemic) | 5.74 |
| COc1cc(C(=O)C(=O)N2CCN(C(=O)c3ccccc3)C[C@H]2C)ccc1-c1cnco1 | 7.30 |
| C[C@@H]1CN(C(=O)c2ccccc2)CCN1C(=O)C(=O)c1ccc(-c2cc[nH]n2)cc1O | 5.66 |
| C[C@@H]1CN(C(=O)c2ccccc2)CCN1C(=O)C(=O)c1ccc(-c2cnco2)c(Cl)c1 | > 8.30 |
| Cc1cc(-c2ccc(C(=O)C(=O)N3CCN(C(=O)c4ccccc4)C[C@H]3C)cc2F)on1 | 6.89 |
| C[C@@H]1CN(C(=O)c2ccccc2)CCN1C(=O)C(=O)c1ccc(-c2cc[nH]n2)cc1N | 7.11 |
| Cc1cc(-c2cc[nH]n2)ccc1C(=O)C(=O)N1CCN(C(=O)c2ccccc2)C[C@H]1C | 5.96 |
| C[C@@H]1CN(C(=O)c2ccccc2)CCN1C(=O)C(=O)c1ccc(-c2ccccn2)s1 | 4.89 |
| COc1cnc(-n2ccnn2)c2[nH]cc(S(=O)(=O)N3CCN(C(=O)c4ccccc4)C[C@H]3C)c12 | 8.15 |
| CC(=O)c1cc(-c2ccc(C(=O)C(=O)N3CCN(C(=O)c4ccccc4)CC3C)cc2)cs1 (racemic) | 6.04 |
| CC1CN(C(=O)c2ccccc2)CCN1C(=O)C(=O)c1ccc(-c2cc(N)ncn2)cc1 (racemic) | 5.85 |
| C[C@@H]1CN(C(=O)c2ccccc2)CCN1C(=O)C(=O)c1ccc(-c2cccs2)cc1 | 6.36 |
| COc1cc(C(=O)C(=O)N2CCN(C(=O)c3ccccc3)C[C@H]2C)ccc1-c1cc[nH]n1 | 7.25 |
| C[C@@H]1CN(C(=O)c2ccccc2)CCN1C(=O)C(=O)c1ccc(-c2ncccc2F)cc1 | 5.70 |
| C[C@@H]1CN(C(=O)c2ccccc2)CCN1C(=O)C(=O)c1ccc(N2CCOC2=O)cc1 | 4.92 |
| CC1CN(C(=O)c2ccccc2)CCN1C(=O)C(=O)c1ccc(-c2cnn(C)c2)cc1 (racemic) | 6.96 |
| COc1cc(C(=O)C(=O)N2CCN(C(=O)c3ccccc3)C[C@H]2C)ccc1-c1cc(C)no1 | 6.08 |
| C[C@@H]1CN(C(=O)c2ccccc2)CCN1C(=O)C(=O)c1ccc(-n2cccn2)cc1 | 5.92 |
| C[C@@H]1CN(C(=O)c2ccccc2)CCN1C(=O)C(=O)c1ccc(-c2ccn[nH]2)cc1Cl | 6.60 |
| Cc1cc(C(=O)C(=O)N2CCN(C(=O)c3ccccc3)C[C@H]2C)ccc1-c1cc[nH]n1 | 7.46 |

| Compound | pIC50 |
| --- | --- |
| CC1CN(C(=O)c2ccccc2)CCN1C(=O)C(=O)c1ccc(-n2nccn2)cc1 (racemic) | 6.06 |
| Cc1ccc(-c2ccc(C(=O)C(=O)N3CCN(C(=O)c4ccccc4)C[C@H]3C)cc2)o1 | 5.55 |
| COc1cc(-c2ccn[nH]2)ccc1C(=O)C(=O)N1CCN(C(=O)c2ccccc2)C[C@H]1C | > 8.30 |
| C[C@@H]1CN(C(=O)c2ccccc2)CCN1C(=O)C(=O)c1ccc(-c2cscn2)cc1 | 6.38 |
| CC(=O)c1ccc(-c2ccc(C(=O)C(=O)N3CCN(C(=O)c4ccccc4)C[C@H]3C)cc2)s1 | 5.80 |
| C[C@@H]1CN(C(=O)c2ccccc2)CCN1C(=O)C(=O)c1ccc(-c2ccsc2)cc1 | 6.27 |
| C[C@@H]1CN(C(=O)c2ccccc2)CCN1C(=O)C(=O)c1ccc(-c2nccs2)cc1 | 6.20 |
| C[C@@H]1CN(C(=O)c2ccccc2)CCN1C(=O)C(=O)c1ccc(N2CCCC2)cc1 | 5.17 |
| C[C@@H]1CN(C(=O)c2ccccc2)CCN1C(=O)C(=O)c1ccc(-c2cc[nH]n2)cc1F | 7.34 |
| C[C@@H]1CN(C(=O)c2ccccc2)CCN1C(=O)C(=O)c1ccc(-c2cnco2)cc1 | 6.60 |
| C[C@@H]1CN(C(=O)c2ccccc2)CCN1C(=O)C(=O)c1ccc(-c2ccncc2)cc1 | 5.60 |
| C[C@@H]1CN(C(=O)c2ccccc2)CCN1S(=O)(=O)c1ccc(-c2ccccn2)s1 | 5.27 |
| Cc1cc(-c2ccc(C(=O)C(=O)N3CCN(C(=O)c4ccccc4)C[C@H]3C)cc2)on1 | 6.48 |
| CC1CN(C(=O)c2ccccc2)CCN1C(=O)C(=O)c1ccc(-n2cncn2)cc1 (racemic) | 6.03 |
| C[C@@H]1CN(C(=O)c2ccccc2)CCN1C(=O)C(=O)c1cccc(-c2ccccn2)c1 | 4.64 |
| Cc1nc(-c2ccc(C(=O)C(=O)N3CCN(C(=O)c4ccccc4)C[C@H]3C)cc2)cs1 | 5.27 |
| C[C@@H]1CN(C(=O)c2ccccc2)CCN1S(=O)(=O)c1ccc(-c2cnco2)s1 | 5.92 |
| CNc1cc(-c2cc[nH]n2)ccc1C(=O)C(=O)N1CCN(C(=O)c2ccccc2)C[C@H]1C | < 5.00 |
| C[C@@H]1CN(C(=O)c2ccccc2)CCN1C(=O)C(=O)c1ccc(-c2cncs2)cc1 | 6.49 |

test system: not listed separately; assay: Cytotoxicity against human U87 cells coexpressing CD4, CxCR4 receptors after 72 hrs; type: cell-based, U-87MG ATCC; conditions: U87 cells coexpressing CD4 and CXCR4 receptors

| Compound | CC50 at 72 h [nM] |
| --- | --- |
| CC1CN(C(=O)c2ccccc2)CCN1C(=O)C(=O)c1ccc(-c2ccn(C)n2)cc1 (racemic) | > 40000 |
| COc1cc(C(=O)C(=O)N2CCN(C(=O)c3ccccc3)C[C@H]2C)ccc1-c1cnco1 | > 40000 |
| C[C@@H]1CN(C(=O)c2ccccc2)CCN1C(=O)C(=O)c1ccc(-c2cc[nH]n2)cc1O | > 40000 |
| C[C@@H]1CN(C(=O)c2ccccc2)CCN1C(=O)C(=O)c1ccc(-c2cnco2)c(Cl)c1 | > 40000 |
| Cc1cc(-c2ccc(C(=O)C(=O)N3CCN(C(=O)c4ccccc4)C[C@H]3C)cc2F)on1 | > 40000 |
| C[C@@H]1CN(C(=O)c2ccccc2)CCN1C(=O)C(=O)c1ccc(-c2cc[nH]n2)cc1N | > 40000 |
| Cc1cc(-c2cc[nH]n2)ccc1C(=O)C(=O)N1CCN(C(=O)c2ccccc2)C[C@H]1C | > 40000 |
| C[C@@H]1CN(C(=O)c2ccccc2)CCN1C(=O)C(=O)c1ccc(-c2ccccn2)s1 | > 40000 |
| COc1cnc(-n2ccnn2)c2[nH]cc(S(=O)(=O)N3CCN(C(=O)c4ccccc4)C[C@H]3C)c12 | > 40000 |
| CC(=O)c1cc(-c2ccc(C(=O)C(=O)N3CCN(C(=O)c4ccccc4)CC3C)cc2)cs1 (racemic) | > 40000 |
| CC1CN(C(=O)c2ccccc2)CCN1C(=O)C(=O)c1ccc(-c2cc(N)ncn2)cc1 (racemic) | > 40000 |
| C[C@@H]1CN(C(=O)c2ccccc2)CCN1C(=O)C(=O)c1ccc(-c2cccs2)cc1 | > 40000 |
| COc1cc(C(=O)C(=O)N2CCN(C(=O)c3ccccc3)C[C@H]2C)ccc1-c1cc[nH]n1 | > 40000 |
| C[C@@H]1CN(C(=O)c2ccccc2)CCN1C(=O)C(=O)c1ccc(-c2ncccc2F)cc1 | > 40000 |
| C[C@@H]1CN(C(=O)c2ccccc2)CCN1C(=O)C(=O)c1ccc(N2CCOC2=O)cc1 | > 40000 |
| CC1CN(C(=O)c2ccccc2)CCN1C(=O)C(=O)c1ccc(-c2cnn(C)c2)cc1 (racemic) | > 40000 |
| COc1cc(C(=O)C(=O)N2CCN(C(=O)c3ccccc3)C[C@H]2C)ccc1-c1cc(C)no1 | > 40000 |
| C[C@@H]1CN(C(=O)c2ccccc2)CCN1C(=O)C(=O)c1ccc(-n2cccn2)cc1 | > 40000 |
| C[C@@H]1CN(C(=O)c2ccccc2)CCN1C(=O)C(=O)c1ccc(-c2ccn[nH]2)cc1Cl | > 40000 |
| Cc1cc(C(=O)C(=O)N2CCN(C(=O)c3ccccc3)C[C@H]2C)ccc1-c1cc[nH]n1 | > 40000 |

| Compound | CC50 at 72 h [nM] |
| --- | --- |
| CC1CN(C(=O)c2ccccc2)CCN1C(=O)C(=O)c1ccc(-n2nccn2)cc1 (racemic) | > 40000 |
| Cc1ccc(-c2ccc(C(=O)C(=O)N3CCN(C(=O)c4ccccc4)C[C@H]3C)cc2)o1 | > 40000 |
| COc1cc(-c2ccn[nH]2)ccc1C(=O)C(=O)N1CCN(C(=O)c2ccccc2)C[C@H]1C | > 40000 |
| C[C@@H]1CN(C(=O)c2ccccc2)CCN1C(=O)C(=O)c1ccc(-c2cscn2)cc1 | > 40000 |
| CC(=O)c1ccc(-c2ccc(C(=O)C(=O)N3CCN(C(=O)c4ccccc4)C[C@H]3C)cc2)s1 | > 40000 |
| C[C@@H]1CN(C(=O)c2ccccc2)CCN1C(=O)C(=O)c1ccc(-c2ccsc2)cc1 | > 40000 |
| C[C@@H]1CN(C(=O)c2ccccc2)CCN1C(=O)C(=O)c1ccc(-c2nccs2)cc1 | > 40000 |
| C[C@@H]1CN(C(=O)c2ccccc2)CCN1C(=O)C(=O)c1ccc(N2CCCC2)cc1 | > 40000 |
| C[C@@H]1CN(C(=O)c2ccccc2)CCN1C(=O)C(=O)c1ccc(-c2cc[nH]n2)cc1F | > 40000 |
| C[C@@H]1CN(C(=O)c2ccccc2)CCN1C(=O)C(=O)c1ccc(-c2cnco2)cc1 | > 40000 |
| C[C@@H]1CN(C(=O)c2ccccc2)CCN1C(=O)C(=O)c1ccc(-c2ccncc2)cc1 | > 40000 |
| C[C@@H]1CN(C(=O)c2ccccc2)CCN1S(=O)(=O)c1ccc(-c2ccccn2)s1 | > 40000 |
| Cc1cc(-c2ccc(C(=O)C(=O)N3CCN(C(=O)c4ccccc4)C[C@H]3C)cc2)on1 | > 40000 |
| CC1CN(C(=O)c2ccccc2)CCN1C(=O)C(=O)c1ccc(-n2cncn2)cc1 (racemic) | > 40000 |
| C[C@@H]1CN(C(=O)c2ccccc2)CCN1C(=O)C(=O)c1cccc(-c2ccccn2)c1 | > 40000 |
| Cc1nc(-c2ccc(C(=O)C(=O)N3CCN(C(=O)c4ccccc4)C[C@H]3C)cc2)cs1 | > 40000 |
| C[C@@H]1CN(C(=O)c2ccccc2)CCN1S(=O)(=O)c1ccc(-c2cnco2)s1 | > 40000 |
| CNc1cc(-c2cc[nH]n2)ccc1C(=O)C(=O)N1CCN(C(=O)c2ccccc2)C[C@H]1C | > 40000 |
| C[C@@H]1CN(C(=O)c2ccccc2)CCN1C(=O)C(=O)c1ccc(-c2cncs2)cc1 | > 40000 |
